# Test results published in ChEMBL document CHEMBL1125378, “alpha-Methyl polyamines: metabolically stable spermidine and spermine mimics capable of supporting growth in cells depleted of polyamines” (J Med Chem, 1992).
# Where “and” joins values, the source holds several entries; their conditions need not be identical. Equal values may be shown once.
# Legend:
# HT-29 [1] = test: Compound level in HT-29 cells after 72 h; type: functional, cell-based; conditions: Homo sapiens
# HT-29 [2] = test: Compound level in HT-29 cells after 96 h; type: functional, cell-based; conditions: Homo sapiens
# Method in brief: (§1)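 HT29 experiment B: 5 mM DFMO for 120 h before addition and throughout a further 96 h; refed at 96 h. Cells without DFMO cultured 96 h in total. Polyamines measured as nmol/mg protein (detection limit 0.2). SD from at least four separate experiments.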
# L1210 [3] = test: Compound level in L1210 cells after 72 h; type: functional, cell-based; conditions: Mus musculus
# Method in brief: (§2)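 L1210 cells held in 5 mM DFMO for 72 h before polyamine addition and through a further 72 h, refed at 72 h; controls without DFMO cultured 72 h in total. Intracellular polyamines reported as nmol/mg protein (detection limit 0.2). Mean ± SD from at least four separate experiments.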
# L1210 [4] = test: Compound level in 72 hr DFMO (5 mM)-treated L1210 cells after exposure to 10 uM spermidine; type: functional, cell-based; conditions: Mus musculus; method in brief: as §2
# SV3T3 [5] = test: Compound level in DFMO-treated SV3T3 cells at 0 h; type: functional, cell-based; conditions: Mus musculus
# Method in brief: (§3)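 SV-3T3 fibroblasts (experiment A) held in 5 mM DFMO for 72 h before polyamine addition and throughout a further 72 h. Intracellular polyamines expressed as nmol/mg protein (detection limit 0.05). SD from at least four separate experiments, or duplicate where no SD is given.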
# SV3T3 [6] = test: Compound level in SV3T3 cells after 96 hr; type: functional, cell-based; conditions: Mus musculus
# [7] = Retention time was determined; type: ADME
# HT-29 [8] = test: Compound level in 72 hr DFMO (5 mM)-treated HT-29 cells after exposure to 10 uM 1-methylspermine; type: functional, cell-based; conditions: Homo sapiens
# Method in brief: (§4)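 HT29 cells pretreated with 5 mM DFMO for 120 h, then polyamine added and culture continued with DFMO for 72 h (experiment A); refed at 96 h. Cellular polyamine content given as nmol/mg protein (detection limit 0.2). SD from at least four separate experiments.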
# HT-29 [9] = test: Compound level in 72 hr DFMO (5 mM)-treated HT-29 cells after exposure to 10 uM spermidine; type: functional, cell-based; conditions: Homo sapiens; method in brief: as §4
# HT-29 [10] = test: Compound level in 72 hr DFMO (5 mM)-treated HT-29 cells after exposure to 10 uM spermine; type: functional, cell-based; conditions: Homo sapiens; method in brief: as §4
# HT-29 [11] = test: Compound level in 72 hr DFMO (5 mM)-treated HT-29 cells after exposure to 15 uM spermine; type: functional, cell-based; conditions: Homo sapiens; method in brief: as §4
# HT-29 [12] = test: Compound level in 72 hr DFMO (5 mM)-treated HT-29 cells after exposure to 25 uM 1-methylspermine; type: functional, cell-based; conditions: Homo sapiens; method in brief: as §4
# HT-29 [13] = test: Compound level in 72 h DFMO (5 mM)-treated HT-29 cells after exposure to 25 uM spermidine; type: functional, cell-based; conditions: Homo sapiens
# HT-29 [14] = test: Compound level in DFMO-treated HT-29 cells after 72 h; type: functional, cell-based; conditions: Homo sapiens; method in brief: as §4
# L1210 [15] = test: Compound level in 72 h DFMO (5 mM)-treated L1210 cells after exposure to 10 uM spermine; type: functional, cell-based; conditions: Mus musculus; method in brief: as §2
# L1210 [16] = test: Compound level in DFMO-treated L1210 cells at 0 h; type: functional, cell-based; conditions: Mus musculus; method in brief: as §2
# L1210 [17] = test: Compound level in 72 hr DFMO (5 mM)-treated L1210 cells after exposure to 10 uM 1,12-dimethylspermine; type: functional, cell-based; conditions: Mus musculus; method in brief: as §2
# SV3T3 [18] = test: Compound level in 96 hr DFMO (5 mM)-treated SV3T3 cells after exposure to 10 uM spermine; type: functional, cell-based; conditions: Mus musculus
# SV3T3 [19] = test: Compound level in 96 hr DFMO (5 mM)-treated SV3T3 cells after exposure to 25 uM spermine; type: functional, cell-based; conditions: Mus musculus
# SV3T3 [20] = test: Compound level in 72 hr DFMO (5 mM)-treated SV3T3 cells after exposure to 10 uM spermidine; type: functional, cell-based; conditions: Mus musculus; method in brief: as §3
# SV3T3 [21] = test: Compound level in 72 hr DFMO (5 mM)-treated SV3T3 cells after exposure to 10 uM spermine; type: functional, cell-based; conditions: Mus musculus; method in brief: as §3
# Homo sapiens = species: Homo sapiens; test: Compound level in DFMO-treated HT-29 cells after 96 h; type: functional, cell-based; method in brief: as §1
# HT-29 [22] = test: Compound level in 96 hr DFMO (5 mM)-treated HT-29 cells after exposure to 10 uM spermine; type: functional, cell-based; conditions: Homo sapiens
# HT-29 [23] = test: Compound level in 72 hr DFMO (5 mM)-treated HT-29 cells after exposure to 25 uM 1,12-dimethylspermine; type: functional, cell-based; conditions: Homo sapiens, in the assay text read “120 hr” for “72 hr”; method in brief: as §1
# HT-29 [24] = test: Compound level in 72 hr DFMO (5 mM)-treated HT-29 cells after exposure to 25 uM 1-methylspermidine; type: functional, cell-based; conditions: Homo sapiens; method in brief: as §4
# HT-29 [25] = test: Compound level in 72 hr DFMO (5 mM)-treated HT-29 cells after exposure to 10 uM 1-methylspermidine; type: functional, cell-based; conditions: Homo sapiens; method in brief: as §4
# HT-29 [26] = test: Compound level in DFMO-treated HT-29 cells at 0 h; type: functional, cell-based; conditions: Homo sapiens
# HT-29 [27] = test: Compound level in 72 hr DFMO (5 mM)-treated HT-29 cells after exposure to 10 uM 1,12-dimethylspermine; type: functional, cell-based; conditions: Homo sapiens, in the assay text read “120 hr” for “72 hr”; method in brief: as §1
# L1210 [28] = test: Compound level in 72 hr DFMO (5 mM)-treated L1210 cells after exposure to 10 uM 1-methylspermidine; type: functional, cell-based; conditions: Mus musculus; method in brief: as §2
# L1210 [29] = test: Compound level in 72 hr DFMO (5 mM)-treated L1210 cells after exposure to 10 uM 1-methylspermine; type: functional, cell-based; conditions: Mus musculus; method in brief: as §2
# SV3T3 [30] = test: Compound level in 96 hr DFMO (5 mM)-treated SV3T3 cells after exposure to 10 uM 1,12-dimethylspermine; type: functional, cell-based; conditions: Mus musculus
# SV3T3 [31] = test: Compound level in 96 hr DFMO (5 mM)-treated SV3T3 cells after exposure to 25 uM 1,12-dimethylspermine; type: functional, cell-based; conditions: Mus musculus
# SV3T3 [32] = test: Compound level in 72 hr DFMO (5 mM)-treated SV3T3 cells after exposure to 25 uM 1-methylspermidine; type: functional, cell-based; conditions: Mus musculus; method in brief: as §3
# SV3T3 [33] = test: Compound level in 72 hr DFMO (5 mM)-treated SV3T3 cells after exposure to 25 uM 1-methylspermine; type: functional, cell-based; conditions: Mus musculus; method in brief: as §3
# SV3T3 [34] = test: Compound level in 72 hr DFMO (5 mM)-treated SV3T3 cells after exposure to 1 uM 1-methylspermidine; type: functional, cell-based; conditions: Mus musculus; method in brief: as §3
# SV3T3 [35] = test: Compound level in 72 hr DFMO (5 mM)-treated SV3T3 cells after exposure to 1 uM 1-methylspermine; type: functional, cell-based; conditions: Mus musculus; method in brief: as §3
# SV3T3 [36] = test: Compound level in 72 h DFMO (5 mM)-treated SV3T3 cells after exposure to 10 uM 1-methylspermidine; type: functional, cell-based; conditions: Mus musculus; method in brief: as §3
# SV3T3 [37] = test: Compound level in 72 hr DFMO (5 mM)-treated SV3T3 cells after exposure to 10 uM 1-methylspermine; type: functional, cell-based; conditions: Mus musculus; method in brief: as §3
# L1210 [38] = conditions: Mus musculus
# SV3T3 [39] = conditions: Mus musculus
# SV3T3 [40] = conditions: Mus musculus; remark: listed apart in the source
# SV3T3 [41] = conditions: Mus musculus; remark: listed apart in the source
# SV3T3 [42] = conditions: Mus musculus; remark: listed apart in the source
# SV3T3 [43] = test: Compound level in 72 hr DFMO (5 mM)-treated SV3T3 cells after exposure to 1 uM 1,12-dimethylspermine; conditions: Mus musculus
compound,measurement,setting,value
NCCCCN,Level (nM (mg of protein)-1),HT-29 [1],4.4
same,Level (nM (mg of protein)-1),HT-29 [2],5.9
same,Level (nM (mg of protein)-1),L1210 [3],5.8
same,Level (nM (mg of protein)-1),L1210 [4],0.8
same,Level (nM (mg of protein)-1),SV3T3 [5],0.5
same,Level (nM (mg of protein)-1),SV3T3 [6],0.9
NCCCCNCCCN [SPERMIDINE],tR,[7],33.9 min
same,Level (nM (mg of protein)-1),HT-29 [8],0.4
same,Level (nM (mg of protein)-1),HT-29 [9],23.6
same,Level (nM (mg of protein)-1),HT-29 [10],7.9
same,Level (nM (mg of protein)-1),HT-29 [11],4.8
same,Level (nM (mg of protein)-1),HT-29 [12],0.3
same,Level (nM (mg of protein)-1),HT-29 [13],25.1
same,Level (nM (mg of protein)-1),HT-29 [14],0.7
same,Level (nM (mg of protein)-1),HT-29 [1],9.8
same,Level (nM (mg of protein)-1),HT-29 [2],13.4
same,Level (nM (mg of protein)-1),L1210 [15],6.4
same,Level (nM (mg of protein)-1),L1210 [16],1
same,Level (nM (mg of protein)-1),L1210 [3],41
same,Level (nM (mg of protein)-1),L1210 [4],38
same,Level (nM (mg of protein)-1),L1210 [17],0.2
same,Level (nM (mg of protein)-1),SV3T3 [18],11.5
same,Level (nM (mg of protein)-1),SV3T3 [19],3.1
same,Level (nM (mg of protein)-1),SV3T3 [5],0.3
same,Level (nM (mg of protein)-1),SV3T3 [6],26.4
same,Level (nM (mg of protein)-1),SV3T3 [20],8.7
same,Level (nM (mg of protein)-1),SV3T3 [21],2.6
same,Level (nM (mg of protein)-1),Homo sapiens,0.4
same,Level (nM (mg of protein)-1),HT-29 [22],4.4
NCCCNCCCCNCCCN [SPERMINE],tR,[7],40 min
same,Level (nM (mg of protein)-1),HT-29 [23],0.7
same,Level (nM (mg of protein)-1),HT-29 [24],1.2
same,Level (nM (mg of protein)-1),HT-29 [25],1.1
same,Level (nM (mg of protein)-1),HT-29 [8],0.7
same,Level (nM (mg of protein)-1),HT-29 [9],10.3
same,Level (nM (mg of protein)-1),HT-29 [10],21.5
same,Level (nM (mg of protein)-1),HT-29 [11],21.7
same,Level (nM (mg of protein)-1),HT-29 [12],0.8
same,Level (nM (mg of protein)-1),HT-29 [13],9
same,Level (nM (mg of protein)-1),HT-29 [14],3.8
same,Level (nM (mg of protein)-1),HT-29 [26],5.4 and 7.1
same,Level (nM (mg of protein)-1),HT-29 [1],10.5
same,Level (nM (mg of protein)-1),HT-29 [2],17.8
same,Level (nM (mg of protein)-1),HT-29 [27],0.9
same,Level (nM (mg of protein)-1),L1210 [15],35.6
same,Level (nM (mg of protein)-1),L1210 [16],13.4
same,Level (nM (mg of protein)-1),L1210 [3],9.1
same,Level (nM (mg of protein)-1),L1210 [4],16.3
same,Level (nM (mg of protein)-1),L1210 [17],3.2
same,Level (nM (mg of protein)-1),L1210 [28],1.1
same,Level (nM (mg of protein)-1),L1210 [29],1.7
same,Level (nM (mg of protein)-1),SV3T3 [30],3.3
same,Level (nM (mg of protein)-1),SV3T3 [18],24.5
same,Level (nM (mg of protein)-1),SV3T3 [19],31.5
same,Level (nM (mg of protein)-1),SV3T3 [5],9.3 and 7.8
same,Level (nM (mg of protein)-1),SV3T3 [6],7.1
same,Level (nM (mg of protein)-1),SV3T3 [31],1
same,Level (nM (mg of protein)-1),SV3T3 [20],9.5
same,Level (nM (mg of protein)-1),SV3T3 [21],20.6
same,Level (nM (mg of protein)-1),SV3T3 [32],0.3
same,Level (nM (mg of protein)-1),SV3T3 [33],0.8
same,Level (nM (mg of protein)-1),SV3T3 [34],3.8
same,Level (nM (mg of protein)-1),SV3T3 [35],3.5
same,Level (nM (mg of protein)-1),SV3T3 [36],0.4
same,Level (nM (mg of protein)-1),SV3T3 [37],0.3
same,Level (nM (mg of protein)-1),Homo sapiens,4.4
same,Level (nM (mg of protein)-1),HT-29 [22],21.5
same,Level (nM (mg of protein)-1),L1210 [38],7.3
same,Level (nM (mg of protein)-1),SV3T3 [39],13.5
same,Level (nM (mg of protein)-1),SV3T3 [40],7.7
same,Level (nM (mg of protein)-1),SV3T3 [41],11.5
same,Level (nM (mg of protein)-1),SV3T3 [42],14.3
same,Level (nM (mg of protein)-1),SV3T3 [43],7.8
